Data from ChEMBL document CHEMBL1129460, “Synthesis, biotransformation, and pharmacokinetic studies of 9-(beta-D-arabinofuranosyl)-6-azidopurine: a prodrug for ara-A designed to utilize the azide reduction pathway” (J Med Chem, 1996).

What was measured:
[1] = Pharmacokinetic parameter after dosing of 100 mg/kg of compound administered intravenously in brain; type: ADME, organism-based; set-up: dose 100 mg/kg, route intravenous; conditions: in vivo, iv
How it was run: (§1)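 Female NIH Swiss mice (24–28 g) dosed 100 mg/kg, iv or po by line. At least three mice were sacrificed per time point, 0.08–6 h, and whole brains were frozen at -20 °C. Extracts were assayed by HPLC-UV with AzdU internal standard. Noncompartmental analysis: linear trapezoidal AUC extrapolated to infinity, T1/2 = 0.693/λz, relative exposure re = AUC brain/AUC serum.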

[2] = Pharmacokinetic parameter after dosing of 100 mg/kg of compound administered orally in brain; type: ADME, organism-based; set-up: dose 100 mg/kg, route oral; conditions: in vivo, po; how it was run: as §1
Mus musculus [3] = organism: Mus musculus; assay: In vitro biotransformation of compound in mice liver homogenate 9-(beta-D-arabinifuranosyl)[…] analyte; type: ADME
How it was run: (§2)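 Mouse liver washed in cold saline, homogenized with 1 or 1.5 weight equiv water; homogenate incubated at 37 °C with substrate (initial 100 µg/mL; coformycin co-incubated where stated), water-bath shaker, blank half kept. Samples at 0, 5, 15, 30 min and 1–5 h; acetonitrile precipitation with AzdU internal standard, gradient HPLC-UV for ara-H, ara-A and 6-AAP. Kel and T1/2 are averages of two studies.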

Mus musculus [4] = organism: Mus musculus; assay: In vitro biotransformation of compound along with coformycin in mice liver homogenate 9-(beta-D-arabinifuranosyl)adenine(ara-A) analyte; type: ADME; how it was run: as §2
Mus musculus [5] = organism: Mus musculus; assay: In vitro biotransformation of compound in mice liver homogenate 9-(beta-D-arabinifuranosyl)-6-hypoxanthine(ara-H) analyte; type: ADME; how it was run: as §2
Mus musculus [6] = organism: Mus musculus; assay: In vitro biotransformation of compound in mice liver homogenate 9-(beta-D-arabinifuranosyl)adenine(ara-A) analyte; type: ADME; how it was run: as §2

Activity [1] | Activity [2] | Kel (Mus musculus [3]) [h⁻¹] | T1/2 (Mus musculus [3]) [h] | Kel (Mus musculus [4]) [h⁻¹] | T1/2 (Mus musculus [4]) [h] | Kel (Mus musculus [5]) [h⁻¹] | T1/2 (Mus musculus [5]) [h] | Kel (Mus musculus [6]) [h⁻¹] | T1/2 (Mus musculus [6]) [h] | Compound
0.05 | 1.35 | 0.31 | 2.24 |  |  |  |  |  |  | Nc1ncnc2c1ncn2[C@@H]1O[C@H](CO)[C@@H](O)[C@@H]1O [VIDARABINE]
 |  |  |  | 0.27 | 2.58 |  |  |  |  | OC[C@H]1O[C@@H](n2cnc3c2NC=NC[C@H]3O)[C@H](O)[C@@H]1O.[N-]=[N+]=Nc1ncnc2c1ncn2[C@@H]1O[C@H](CO)[C@@H](O)[C@@H]1O
0.02 | 0.3 |  |  |  |  | 0.26 | 2.45 | 0.48 | 1.46 | [N-]=[N+]=Nc1ncnc2c1ncn2[C@@H]1O[C@H](CO)[C@@H](O)[C@@H]1O
